Laboratory results published in ChEMBL document CHEMBL4371073, “Improvement of Aqueous Solubility of Lapatinib-Derived Analogues: Identification of a Quinolinimine Lead for Human African Trypanosomiasis Drug Development” (J Med Chem, 2019).

assay: Chemical stability in 0.01 N NaOH solution at 2 mg up to 16 hrs by LC-MS analysis; format: physicochemical; conditions: not given

Structure (SMILES)	Stability
CN1CCCN(c2ncc(-c3ccc4/c(=N/c5cnccn5)ccn(C)c4c3)cn2)CC1	Stable

assay: Intrinsic clearance in human liver microsomes by LC-MS/MS analysis; format: ADME, Microsome; conditions: liver microsomes, read-out: CLH
Procedure, shortened: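 Human liver microsomes were incubated with compound and samples analyzed by LC/MS/MS. Clint is expressed as μL/min/mg.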

Structure (SMILES)	microsomal CLint
CN(CCNc1ncc(-c2ccc3c(Nc4cnccn4)ccnc3c2)cn1)C(=O)OC(C)(C)C	> 300 µL/min/mg
CN1CCN(c2ncc(-c3ccc4c(Nc5cnccn5)ccnc4c3)cn2)CC1	180 µL/min/mg

same assay, conditions: microsomes

Structure (SMILES)	Microsomal intrinsic clearance
CCN1CCN(c2ncc(-c3ccc4c(Nc5cnccn5)ccnc4c3)cn2)CC1	> 300 µL/min/mg
Cc1nccnc1Nc1ccnc2cc(-c3cnc(N4CCCN(C)CC4)nc3)ccc12	79 µL/min/mg
CN1CCN(c2ncc(-c3ccc4c(Nc5cnccn5)ccnc4c3)cn2)CC1.CS(=O)(=O)O	170 µL/min/mg
CN1CCN(c2ncc(-c3ccc4c(NC5CCOCC5)ccnc4c3)cn2)CC1	94 µL/min/mg
CN1CCN(c2ncc(-c3ccc4c(N[C@@H]5CCCC[C@H]5O)ccnc4c3)cn2)CC1	160 µL/min/mg
CN1CCN(c2ncc(-c3ccc4c(Nc5cnccn5)ccnc4c3)cn2)CC1.Cl	160 µL/min/mg
c1cnc(Nc2ccnc3cc(-c4cnc(N5CCNCC5)nc4)ccc23)cn1	30 µL/min/mg
CN1CCN(c2ccc(-c3ccc4c(Nc5cnccn5)ccnc4c3)cc2)CC1	61 µL/min/mg
CN1CCN(c2ncc(-c3ccc4c(NC5CCCCC5)ccnc4c3)cn2)CC1	300 µL/min/mg
CN(C)CCN(C)c1ncc(-c2ccc3c(Nc4cnccn4)ccnc3c2)cn1	45 µL/min/mg
CN1CCN(c2ncc(Nc3ccc4c(Nc5cnccn5)ccnc4c3)cn2)CC1	46 µL/min/mg
CN1CCC2(CCN(c3ncc(-c4ccc5c(Nc6cnccn6)ccnc5c4)cn3)C2)C1 (stereo not drawn)	77 µL/min/mg
Cc1cncc(Nc2ccnc3cc(-c4cnc(N5CCCN(C)CC5)nc4)ccc23)n1	72 µL/min/mg
O=C(O)CN1CCN(c2ncc(-c3ccc4c(Nc5cnccn5)ccnc4c3)cn2)CC1	53 µL/min/mg
CN1CCN(c2ncc(-c3ccc4c(Nc5cnccn5)ccnc4c3)cn2)CC1.O=C(O)CC(O)(CC(=O)O)C(=O)O	190 µL/min/mg

More lines, now with the values ahead:

Microsomal intrinsic clearance	Structure (SMILES)
43 µL/min/mg	CN1CC2(CCN(c3ncc(-c4ccc5c(Nc6cnccn6)ccnc5c4)cn3)C2)C1
100 µL/min/mg	Cc1cnc(Nc2ccnc3cc(-c4cnc(N5CCCN(C)CC5)nc4)ccc23)cn1
220 µL/min/mg	COC(=O)[C@@H]1CCCN1c1ncc(-c2ccc3c(Nc4cnccn4)ccnc3c2)cn1
300 µL/min/mg	CCCN1CCCN(c2ncc(-c3ccc4c(Nc5cnccn5)ccnc4c3)cn2)CC1
> 300 µL/min/mg	c1cnc(Nc2ccnc3cc(-c4cnc(N5CCCCCC5)nc4)ccc23)cn1
24 µL/min/mg	COc1ccc(NC(=O)c2ccc(-c3cnc(N4CCCN(C)CC4)nc3)cc2O)cc1Cl
51 µL/min/mg	CCCn1cc/c(=N\c2cnccn2)c2ccc(-c3cnc(N4CCCN(C)CC4)nc3)cc21
> 300 µL/min/mg	CC(C)(C)OC(=O)NCCNc1ncc(-c2ccc3c(Nc4cnccn4)ccnc3c2)cn1
200 µL/min/mg	CCN1CCCN(c2ncc(-c3ccc4c(Nc5cnccn5)ccnc4c3)cn2)CC1
38 µL/min/mg	CCn1cc/c(=N\c2cnccn2)c2ccc(-c3cnc(N4CCCN(C)CC4)nc3)cc21
41 µL/min/mg	CN1C[C@H]2C[C@@H]1CN2c1ncc(-c2ccc3c(Nc4cnccn4)ccnc3c2)cn1
170 µL/min/mg	CN1CCCN(c2ncc(-c3ccc4c(N(C)c5cnccn5)ccnc4c3)cn2)CC1
170 µL/min/mg	CN1CCN(c2ncc(-c3ccc4c(NCC5CCOCC5)ccnc4c3)cn2)CC1
77 µL/min/mg	CN1CCCN(c2ncc(-c3ccc4c(Nc5cnccn5)ccnc4c3)cn2)CC1
< 3 µL/min/mg	O=C(O)[C@@H]1CCCN1c1ncc(-c2ccc3c(Nc4cnccn4)ccnc3c2)cn1
86 µL/min/mg	NCCNc1ncc(-c2ccc3c(Nc4cnccn4)ccnc3c2)cn1
37 µL/min/mg	CN1C[C@@H]2C[C@H]1CN2c1ncc(-c2ccc3c(Nc4cnccn4)ccnc3c2)cn1

assay: Chemical stability in 0.01 N HCl solution at 2 mg up to 16 hrs by LC-MS analysis; format: physicochemical; conditions: not given

Structure (SMILES)	Stability
CN1CCCN(c2ncc(-c3ccc4/c(=N/c5cnccn5)ccn(C)c4c3)cn2)CC1	Stable

assay: Stability in presence of GSH at 2.3 mg up to 24 hrs by LC-MS analysis; format: physicochemical; conditions: not given

Structure (SMILES)	Stability
CN1CCCN(c2ncc(-c3ccc4/c(=N/c5cnccn5)ccn(C)c4c3)cn2)CC1	Stable

assay: Stability in presence of sodium cyanide at 2.3 mg up to 24 hrs by LC-MS analysis; format: physicochemical; conditions: not given

Structure (SMILES)	Stability
CN1CCCN(c2ncc(-c3ccc4/c(=N/c5cnccn5)ccn(C)c4c3)cn2)CC1	Stable
